CaV13 FRET inh: Disruptors of the CACNA1D IQ motif to Ca2+-dependent inactivation inhibitor domain association, primary screening, Förster resonance energy transfer in intact living … | HEK cells, CFP/YFP FRET ICDI-IQ, plate reader, 10 min; percent FRET-ratio fall versus neutral wells | inhibition, % at 12.3 µM | 340,000 tested, 0.098% active;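 active = mean replicate inhibition of at least 30% and at least 1% of replicates passing that level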;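 also: 0% = median of the neutral control wells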
Ecoli rRNA inh: reduced GFP signal of wild-type E. coli, primary screen, bacterial rRNA inhibitor project, GFP/RFP fluorescence, OD600, single point | 350,000 tested, 1.6% active | GFP signal change (wild-type ribosome), % (no concentration beside the values) | E. coli WT GFP vs humanized-ribosome RFP mutants, 24 h; hits give low values; DMSO median 0, no signal -100;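 active = significant combined selectivity score with lowered wild-type GFP, culture density cut under 30%, mutant RFP and density less affected; inactive = any of these conditions unmet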
Cneo AK release: Cryptococcus neoformans cell lysis inducers, primary screen, AK release luminescence, single concentration; C. neoformans lysis, adenylate kinase release luminescence, 4 h; normalised: neutral wells 0, clomiphene wells 100; lysis activity, % at 15 µM; 360,000 tested, 0.2% active;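 active = mean lysis activity across replicates of at least 80%, whatever share of replicates individually reach that level; inactive = mean lysis activity below 80%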
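read-out = cell lysis signal | test system = log-phase Cryptococcus neoformans yeast cells | input = cells at 5 × 10^6 per mL | medium = fresh YPD growth medium | signal = luminescent adenylate kinase detection reagent | timing = 4 h at 37 °C static, read 1 h later | dosing = single dose | controls = Clomiphene as positive lysis control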
CFTR F508del cor: F508del CFTR correction, initial screen, CFBE line, single point. CFBE cells, YFP halide quenching; stimulated with forskolin plus potentiator P3; % fluorescence drop versus neutral controls. activity (quench increase), % at 7.58 µM. 350,000 tested, 0.36% active;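 active = mean added fluorescence quench of at least 8% versus neutral control, with both replicates also reaching 8%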;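 also: cells transiently co-express mutant CFTR-F508del with the halide-sensitive YFP; corrector assay measuring rescue of mutant channel to the surface after 24 h compound exposure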
Numbers without * were called inactive. Compounds with a hit are over-represented: about 1.7% of the library has one in this group of screens.

For O=S1(=O)N[C@@H](Cc2ccccc2)COc2cccc(N3CCN(Cc4ccccc4F)CC3)c21 the results were CaV13 FRET inh -4, Ecoli rRNA inh -26 and CFTR F508del cor -1.
CC(C)(C)CC(C)(C)Nc1c(-c2ccc(O)cc2)nc2cnccn12 was read as CaV13 FRET inh -11, Ecoli rRNA inh -25* and Cneo AK release -2.
Screening COc1ccccc1N1CCN(/N=C\c2sccc2C)CC1 returned CaV13 FRET inh -4, Ecoli rRNA inh -28* and CFTR F508del cor 0.
For CC(C)NC(=O)Nc1cccc2c1O[C@@H](CN(C)C(=O)NC(C)C)[C@@H](C)CN([C@@H](C)CO)C2=O the results were Ecoli rRNA inh 5, Cneo AK release 0 and CFTR F508del cor 1.
For COc1ccc(C(=O)C2CCN(C(=S)NCCc3ccc(OC)c(OC)c3)CC2)cc1 the results were CaV13 FRET inh 4, Ecoli rRNA inh -25* and CFTR F508del cor 1.
Screening C[C@@H]1CN([C@@H](C)CO)C(=O)c2cc(-c3ccccc3)cnc2O[C@@H]1CN(C)C(=O)Cc1ccccc1 returned Ecoli rRNA inh -4 and CFTR F508del cor 0.
`OCCNC(=S)Nc1ccc(Cl)c(Cl)c1` gave CaV13 FRET inh -5, Ecoli rRNA inh -17, Cneo AK release 0 and CFTR F508del cor 0.
For C[C@@H]1CCCCO[C@@H](CN(C)C(=O)NC2CCCCC2)[C@@H](C)CN([C@@H](C)CO)C(=O)c2cc(NC(=O)NC3CCCCC3)ccc2O1 the results were Ecoli rRNA inh 3, Cneo AK release -2 and CFTR F508del cor -1.
`COc1cc(SC)ccc1C(=O)N1CCN(c2ccccc2F)CC1` gave CaV13 FRET inh -3, Ecoli rRNA inh -24* and CFTR F508del cor -3.
Cn1c(SCC(=O)N2CCN(S(=O)(=O)c3ccccc3)CC2)nc2ccccc21 was read as CaV13 FRET inh -7, Ecoli rRNA inh -1 and CFTR F508del cor -3.
For O=C(C[C@H]1CC[C@H]2[C@@H](COC[C@H](O)CN2C(=O)c2ccccc2F)O1)NCc1ccc(F)cc1 the results were Ecoli rRNA inh 2, Cneo AK release -1 and CFTR F508del cor 2.
For Cc1noc(C)c1COc1cccc(C(=O)Nc2ccc3c(c2)OCO3)c1 the results were CaV13 FRET inh -6, Ecoli rRNA inh -17, Cneo AK release -1 and CFTR F508del cor -1.
`O=c1oc2cc(O)ccc2cc1S(=O)(=O)c1ccccc1` gave CaV13 FRET inh 31*, Ecoli rRNA inh -34, Cneo AK release 9 and CFTR F508del cor 2.
`Cc1ccc(C(=O)c2ccccc2C(=O)OCC(=O)N2CCCC2)cc1` gave CaV13 FRET inh -3, Ecoli rRNA inh 4, Cneo AK release -7 and CFTR F508del cor 0.
O=C(Cc1ccccn1)NCC[C@@H]1CC[C@@H](NC(=O)Nc2ccc(Cl)cc2)[C@H](CO)O1 was read as Ecoli rRNA inh 1, Cneo AK release 2 and CFTR F508del cor 0.
For Cc1ccc(C)c(C2NC(=O)c3ccccc3N2)c1 (stereo not drawn) the results were CaV13 FRET inh -4, Ecoli rRNA inh 4, Cneo AK release 1 and CFTR F508del cor 8.8*.
`COc1cccc(NC(=O)CN(C)C(=O)c2ccccc2Sc2ccccc2C#N)c1` gave CaV13 FRET inh -14, Ecoli rRNA inh -18*, Cneo AK release 2 and CFTR F508del cor 1.
For CC(C)(C)Cc1nc2ccccc2n1CCc1ccccc1 the results were CaV13 FRET inh -4 and Cneo AK release 11.
For COc1ccc(-c2cnc3c(c2)C(=O)N([C@@H](C)CO)C[C@H](C)[C@@H](CN(C)Cc2ccc(C(=O)O)cc2)O3)cc1 the results were Ecoli rRNA inh -1, Cneo AK release 0 and CFTR F508del cor -1.
CN(Cc1ccccc1)C1=CC(=[N+]2CCCCC2)CC(C)(C)C1 was read as CaV13 FRET inh -2, Ecoli rRNA inh -51*, Cneo AK release 0 and CFTR F508del cor 1.
`O=C(CCc1ccccc1)c1nnc(-c2ccccc2)o1` gave CaV13 FRET inh 6, Ecoli rRNA inh -23* and CFTR F508del cor 0.

Assay outcomes as filed in PubChem BioAssay.
